Calls of active or inactive are those of the source. No cut-off for these calls is given here.
What was measured:
[1] = Lipophilicity (Rm).; format: physicochemical
HCT-8 = assay: Ability to inhibit the growth of human colon tumor HCT-8 cells in vitro.; format: functional, cell-based
In short: (§1)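 Cultured leukemia L1210 or human colon tumor HCT-8 cells were exposed to drug for 40 h.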

L1210 = assay: Ability to inhibit the growth of leukemia L1210 cells in vitro.; format: functional, cell-based; settings: Mus musculus; in short: as §1
[2] = system: Lewis lung carcinoma cell line; assay: Optimal dose required to inhibit the LL Lewis lung carcinoma model cells in vivo administered intraperitoneally; format: functional, Mus musculus
In short: (§2)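 Mice were inoculated iv with 10^6 Lewis lung carcinoma cells. OD is the optimal dose in mg/kg per day. Lifespan increase above 40% is significant, and long-term survival was scored at 60 days.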

[3] = system: Lewis lung carcinoma cell line; assay: (§3) Optimal dose required to inhibit the LL (Lewis lung carcinoma model) cells in vivo administered intraperitoneally; NA= not active; format: functional
In short: (§4)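 Groups of 6. Optimal dose is in mg/kg per day. ILSmax is the % lifespan increase over untreated tumor-bearing controls at the optimal dose; above 40% counted significant. Cures are 60-day survivors.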

Mus musculus = organism: Mus musculus; assay: Percent increase in life span of the drug treated tumor bearing animals vs nontreated tumor bearing controls was determined against P388/ADR cells;NA= not active; format: functional, organism-based
In short: (§5)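 Mice were inoculated ip with 10^6 P388 or ADR/P388 cells. OD is the optimal dose in mg/kg per day. ILSmax is the % lifespan increase over untreated tumor-bearing controls at the OD; above 20% is significant. Long-term survival was scored at 50 days.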

P388/ADR [4] = assay: Optimal dose required to inhibit the P388/ADR cells in vivo after intraperitoneal administration.; format: functional, Mus musculus; set-up: unit: mg/kg/day
P388 [5] = assay: Optimal dose required to inhibit the P388 intraperitoneal administration.; format: functional, Mus musculus; set-up: unit: mg/kg/day
P388 [6] = assay: Percent increase in life span of the drug-treated tumor-bearing animals vs nontreated tumor-bearing controls with P388 leukemia cells.; format: functional, Mus musculus
In short: (§6)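 Groups of 6. Optimal dose is in mg/kg per day. ILSmax is the % lifespan increase over untreated tumor-bearing controls at the optimal dose; above 20% counted significant. Cures are 50-day survivors.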

poly[d(A-T)] = assay: Binding constant for poly[d(A-T)] by ethidium bromide displacement
[7] = The compound was evaluated for its acid dissociation constant; format: ADME
P388 [8] = assay: Optimal dose required to inhibit the P388 intraperitoneally; format: functional, Mus musculus; in short: as §6
Nucleic Acid = assay: Binding constant (1/M) to poly[d(A-T)] by ethidium bromide displacement; format: nucleic-acid assay
[9] = system: Lewis lung carcinoma cell line; assay: Percent increase in life span of the drug treated tumor bearing animals vs nontreated tumor bearing controls was determined against LL (Lewis lung carcinoma model) cells;NA= not active; format: functional, Mus musculus; in short: as §4
[10] = system: Lewis lung carcinoma cell line; assay: as §3; format: functional, Mus musculus; in short: as §2
P388/ADR [11] = assay: Percent increase in life span, of the drug-treated tumor-bearing animals vs nontreated tumor-bearing controls with P388/ADR cells.; format: functional, Mus musculus; in short: as §6
[12] = system: Lewis lung carcinoma cell line; assay: Optimal dose to inhibit the LL (Lewis lung carcinoma model) cells in vivo after intraperitoneal administration.; format: functional, Mus musculus; set-up: unit: mg/kg/day; in short: as §2
P388 [13] = assay: Percent increase in life span of the drug treated tumor bearing animals vs nontreated tumor bearing controls was determined against P388 leukemia cells; NA = not active; format: functional; settings: Mus musculus; in short: as §5

`CNc1cc(NC(=O)OC)ccc1Nc1c2ccccc2nc2ccc(C)cc12` gave a Rm [1] of 0.7, an IC50 (HCT-8) of 850 nM and an IC50 (L1210) of 436 nM. The OD [2] was 13.3, the ILS max ([3]; Mus musculus) was “inactive” and the ILS max (Mus musculus) was “inactive”. It also gave an OD (P388/ADR [4]) of 45, an OD (P388 [5]) of 45 and an ILS max (P388 [6]) of 69. The Log K (poly[d(A-T)]) was 5.62.

Work on `CNc1cc(NP(=O)(OC)OC)ccc1Nc1c2ccccc2nc2ccccc12` yielded a Rm [1] of 0.32, a pKa [7] of 8.09 and an OD (P388 [8]) of 13.3. For the same compound, the “Log K” value (Nucleic Acid) was 6.82.

In the case of `CNc1cc(NC(=O)OC)ccc1Nc1c2ccccc2nc2cc(C)ccc12`, the Rm [1] is reported as 0.78, the IC50 (HCT-8) is reported as 270 nM and the IC50 (L1210) is reported as 152 nM. For the same compound, the ILS max [9] was 58, the OD [10] was 8.9 and the ILS max (Mus musculus) was “inactive”. For the same compound, the OD (P388/ADR [4]) was 13.3, the OD (P388 [5]) was 8.9 and the ILS max (P388 [6]) was 105. For the same compound, the Log K (poly[d(A-T)]) was 6.72.

In the case of `CNc1cc(NC(=O)OC)ccc1Nc1c2ccccc2nc2ccccc12`, the Rm [1] is reported as 0.51, the pKa [7] is reported as 7.95 and the IC50 (HCT-8) is reported as 290 nM. For the same compound, the IC50 (L1210) was 284 nM, the OD [2] was 30 and the ILS max [3] was 112. It also gave an ILS max (P388/ADR [11]) of 50, an OD (P388/ADR [4]) of 45 and an OD (P388 [5]) of 30. It also gave an ILS max (P388 [6]) of 132 and a Log K (poly[d(A-T)]) of 6.35.

With `CNc1cc(NC(=O)OC)ccc1Nc1c2ccccc2nc2c(Cl)cccc12` the Rm [1] was 0.42, the IC50 (HCT-8) was 4500 nM and the IC50 (L1210) was 906 nM. The ILS max ([9]; Mus musculus) was “inactive”, the OD [12] was 65 and the ILS max (P388/ADR [11]) was 22. The OD (P388/ADR [4]) was 45, the OD (P388 [5]) was 30 and the ILS max (P388 [6]) was 30. The Log K (poly[d(A-T)]) was 6.3.

For `CC(=O)Nc1ccc(Nc2c3ccccc3nc3ccccc23)c(N(C)C)c1`, the Rm [1] was 0.57, the pKa [7] was 7.59 and the ILS max (Mus musculus) was “inactive”. The ILS max (P388 [13]) was “inactive”, the OD (P388/ADR [4]) was 100 and the OD (P388 [5]) was 65. The Log K (poly[d(A-T)]) was 5.58.
